Test results taken from ChEMBL document CHEMBL1154750 (J Med Chem, 2010).

Target: Neuraminidase (Influenza A virus) (UniProt B4URF0)
Experiment: Inhibition of oseltamivir-resistant Influenza Virus A/342/0 (H1N1) neuraminidase at 52.5 uM
Procedure, shortened: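 Human oseltamivir-resistant H1N1 NA tested at a single 52.5 μM concentration in the NA-Star chemiluminescent assay. Compound and virus dilution were held 20 min at 37 C, then substrate (1:500) was added for 30 min at room temperature. Value given as percent inhibition relative to six untreated virus controls.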

Chain of Neuraminidase (Influenza A virus) (B4URF0 as listed by the source): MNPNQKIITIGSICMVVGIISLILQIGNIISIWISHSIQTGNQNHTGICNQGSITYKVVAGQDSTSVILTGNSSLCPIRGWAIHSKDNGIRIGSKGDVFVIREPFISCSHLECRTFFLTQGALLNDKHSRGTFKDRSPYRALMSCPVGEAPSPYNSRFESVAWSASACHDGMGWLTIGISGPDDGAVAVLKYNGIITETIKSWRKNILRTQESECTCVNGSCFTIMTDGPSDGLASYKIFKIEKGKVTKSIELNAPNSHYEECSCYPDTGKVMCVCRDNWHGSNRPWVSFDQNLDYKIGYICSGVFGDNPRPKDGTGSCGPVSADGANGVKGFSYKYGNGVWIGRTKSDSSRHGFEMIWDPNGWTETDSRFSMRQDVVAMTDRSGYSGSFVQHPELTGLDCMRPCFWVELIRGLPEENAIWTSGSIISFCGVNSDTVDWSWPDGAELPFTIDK

O=C(CCc1ccccc1)C[C@@H]1C[C@@H](c2ccccc2)c2c(cc(/C=C/c3ccccc3)oc2=O)O1 [KATSUMADAIN A]
inhibition: 45.9%
